The record followed here is ChEMBL document CHEMBL4052605, “Lissoclibadin 1, a Polysulfur Aromatic Alkaloid from the Indonesian Ascidian Lissoclinum cf. badium, Induces Caspase-Dependent Apoptosis in Human Colon Cancer Cells and Suppresses Tumor Growth in Nude Mice” (J Nat Prod, 2017).

Common to all, as to format: functional, cell-based
The subject of one test is NCI-H28. The experiment in a line: Antiproliferative activity against human NCI-H28 cells after 24 hrs by WST-1 assay. The settings on record: NCI-H28, 24 h. Put shortly: (§1)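 WST-1 viability assay. Cells seeded at 5 × 10^3 per well and grown 24 h, then given lissoclibadins at 0.1−40 μM (etoposide 1.0−100 μM) in triplicate for 24 h. WST-1 added and absorbance read 4 h later at 450 nm, background subtracted at 650 nm. Viability expressed as % of control; IC50 taken as 50% inhibition of viability. Three experiments, mean ± SD.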
A general note: Tetrazolium dyes change colour on reduction, which living cells bring about.

A further test has as its system HCT-15. The experiment in a line: Antiproliferative activity against human HCT15 cells after 24 hrs by WST-1 assay. The settings on record: HCT-15, 24 h. In short, it runs like this: as §1
The next test has as its system MCF7. Put plainly: Antiproliferative activity against human MCF7 cells after 24 hrs by WST-1 assay. The settings on record: MCF7, 24 h. In short, it runs like this: as §1
For a further test, the system named is HeLa S3. Put plainly: Antiproliferative activity against human HeLaS3 cells after 24 hrs by WST-1 assay. The settings on record: HeLa S3, 24 h. Put shortly:
as §1

One may read the IC50 as the concentration that gives 50% inhibition. For `COc1cc(CCN(C)C)c2c(c1O)SSSSS2` [ISOLISSOCLINOTOXIN B], the IC50 in the test on NCI-H28 was 6.4 µM; in the test on HCT-15, 4.2 µM; with MCF7 it was 6.4 µM; with HeLa S3, 5.9 µM.

As for `COc1cc([C@@H]2c3cc4c(cc3[C@@H](O[C@@H]3O[C@@H]5CO[C@@H](C)O[C@H]5[C@H](O)[C@H]3O)[C@H]3COC(=O)[C@H]23)OCO4)cc(OC)c1O` [ETOPOSIDE], the IC50 in the test with HCT-15 came out at 19.7 µM; in the test on HeLa S3, 43.1 µM.

Take `COc1cc(CCN(C)C)c2c(c1O)SSc1c(CCN(C)C)cc(OC)c(O)c1SS2` [LISSOCLIBADIN 7]: the IC50 in the test with HCT-15 is 15.7 µM; in the test with HeLa S3, 14.2 µM.
